Data from ChEMBL document CHEMBL1127529, “Antipsoriatic anthrones with modulated redox properties. 2. Novel derivatives of chrysarobin and isochrysarobin--antiproliferative activity and 5-lipoxygenase inhibition” (J Med Chem, 1994).

Experiments:
[1] = Deoxyribose degradation assay as hydroxy radical formation; type: functional
How it was run: (§1)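 2-Deoxy-D-ribose (2 mM) was incubated with FeCl3 (0.1 mM) and compound (75 μM) in KH2PO4-KOH buffer pH 7.4 (30 mM) for 2 h at 37 °C with shaking. TBA-reactive material was read at 532 nm. Result is µmol malondialdehyde per mmol deoxyribose.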

[2] = test system: HaCaT; experiment: Antiproliferative activity against HaCaT cells; type: functional, cell-based; details: Homo sapiens
How it was run: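 HaCaT human keratinocytes were kept in DMEM with 10% FCS, penicillin and streptomycin at 37 °C under 8% CO2. After 48 h the cells were detached with trypsin/EDTA and counted by phase-contrast microscopy.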

[3] = test system: Liposome; experiment: Inhibition of 2,2'-azobis(2-aminopropane)hydrochloride (AAPH) induced lipid peroxidation in bovine brain phospholipid liposomes; type: functional, subcellular, Bos taurus
[4] = Partition coefficient (logP) (HPLC); type: physicochemical; details: octanol/water
How it was run: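 Reversed-phase HPLC with MeOH/water/HOAc (77-23-0.1) as eluant, adjusted to pH 5.5 with concentrated NH3.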

[5] = target: T1, Arachidonate 5-lipoxygenase (Bos taurus, UniProt Q9BEG3); experiment: Inhibition of 5-lipoxygenase in bovine polymorphonuclear leukocytes; type: cell-based
T1 sequence (Q9BEG3 whole entry): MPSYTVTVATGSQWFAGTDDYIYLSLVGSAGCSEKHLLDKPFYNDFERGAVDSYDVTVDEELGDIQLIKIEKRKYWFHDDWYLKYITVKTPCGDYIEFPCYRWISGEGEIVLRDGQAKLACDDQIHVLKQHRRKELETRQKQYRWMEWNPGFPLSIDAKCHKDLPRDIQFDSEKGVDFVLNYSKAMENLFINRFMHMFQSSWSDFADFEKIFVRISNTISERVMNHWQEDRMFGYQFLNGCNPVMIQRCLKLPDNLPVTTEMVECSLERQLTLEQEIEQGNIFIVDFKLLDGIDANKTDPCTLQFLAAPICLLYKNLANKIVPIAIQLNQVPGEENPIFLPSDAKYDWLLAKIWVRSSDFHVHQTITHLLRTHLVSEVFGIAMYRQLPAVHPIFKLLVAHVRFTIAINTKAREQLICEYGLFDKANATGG
How it was run: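 Bovine PMNL (10^7 cells/mL) were stimulated with Ca-ionophore. Compound was preincubated for 15 min at 37 °C.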

[6] = Reducing activity against 2,2-diphenyl-1-picrylhydrazyl (DPPH) with equimolar compound; type: functional
How it was run: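 Test compound and DPPH, each 10⁻⁴ M in acetone/PBS (1-1 v/v), mixed 1 mL + 1 mL. DPPH reduction followed spectrophotometrically at 516 nm. Reciprocal DPPH concentration plotted against time gave straight lines, and second-order rate constants (M⁻¹ s⁻¹) were taken from the slopes. Values are means, N = 3-6. Highly reactive compounds gave approximate values only.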

[7] = Deoxyribose degradation as a measure of hydroxy radical formation.; type: functional; how it was run: as §1

| Structure (SMILES) | IC50 [3] | logP [4] | IC50 [5] | DD (uM of MDA mM-1) [1] | IC50 [2] | kDPPH [6] | DD (uM of MDA mM-1) [7] |
| --- | --- | --- | --- | --- | --- | --- | --- |
| COc1c(OC)c(OC(C)=O)c2cc(Cl)ccc2c1OC(C)=O [LONAPALENE] | > 50 µM | – | – | < 0.15 | 3.2 µM | – | – |
| O=C1c2c(O)cccc2Cc2cc(Cc3ccccc3)cc(O)c21 | 64 µM | 5.29 | > 30 µM | – | – | 18.1 M⁻¹ s⁻¹ | < 0.25 |
| COc1ccc(Cc2ccc3c(c2O)C(=O)c2c(O)cccc2C3)cc1 | – | 5.62 | > 30 µM | – | – | 11.3 M⁻¹ s⁻¹ | < 0.25 |
| O=C(c1ccccc1)c1cc(O)c2c(c1)Cc1cccc(O)c1C2=O | 40 µM | 4.83 | > 30 µM | – | – | > 100 M⁻¹ s⁻¹ | 1.97 |
| O=C1c2c(O)cccc2Cc2ccc(CCCCc3ccccc3)c(O)c21 | 112 µM | 6.81 | > 30 µM | – | – | 10.4 M⁻¹ s⁻¹ | < 0.15 |
| O=C(c1ccccc1)c1ccc2c(c1O)C(=O)c1c(O)cccc1C2 | 43 µM | 4.47 | 18 µM | – | 1.6 µM | > 100 M⁻¹ s⁻¹ | 2.68 |
| COc1ccc(Cc2ccc3c(c2O)C(=O)c2c(O)cccc2C3)c(OC)c1 | – | 5.04 | > 30 µM | – | > 5 µM | > 100 M⁻¹ s⁻¹ | < 0.15 |
| COC(=O)c1ccccc1Cc1ccc2c(c1O)C(=O)c1c(O)cccc1C2 | – | 5.24 | > 30 µM | – | – | 11.4 M⁻¹ s⁻¹ | < 0.15 |
| O=C1c2c(O)cccc2Cc2ccc(Cc3ccc(Cl)cc3)c(O)c21 | 150 µM | 5.98 | > 30 µM | – | – | 19.3 M⁻¹ s⁻¹ | < 0.15 |
| COc1ccc(Cc2cc(O)c3c(c2)Cc2cccc(O)c2C3=O)cc1 | 33 µM | 5.3 | > 30 µM | – | 0.3 µM | 11.2 M⁻¹ s⁻¹ | < 0.15 |
| O=C(O)c1ccc(Cc2ccc3c(c2O)C(=O)c2c(O)cccc2C3)cc1 | 62 µM | 4.1 | – | – | – | 9.9 M⁻¹ s⁻¹ | < 0.25 |
| COc1ccc(OC)c(Cc2cc(O)c3c(c2)Cc2cccc(O)c2C3=O)c1 | – | 5.17 | > 30 µM | – | 0.2 µM | 14.8 M⁻¹ s⁻¹ | 0.51 |
| COc1ccc(Cc2cc(O)c3c(c2)Cc2cccc(O)c2C3=O)c(OC)c1 | > 200 µM | 5.34 | > 30 µM | – | 0.4 µM | 10.3 M⁻¹ s⁻¹ | 0.32 |
| COC(=O)c1ccc(Cc2ccc3c(c2O)C(=O)c2c(O)cccc2C3)cc1 | – | 5.34 | > 30 µM | – | – | 10.4 M⁻¹ s⁻¹ | < 0.25 |
| COc1ccc(C(=O)c2cc(O)c3c(c2)Cc2cccc(O)c2C3=O)cc1 | – | 4.83 | > 30 µM | – | 1.7 µM | > 100 M⁻¹ s⁻¹ | 0.98 |
| O=C1c2c(O)cccc2Cc2ccc(Cc3ccccc3)c(O)c21 | 98 µM | 5.61 | > 30 µM | – | > 5 µM | 11.2 M⁻¹ s⁻¹ | < 0.25 |
| O=C1c2c(O)cccc2Cc2cc(Cc3cc(O)ccc3O)cc(O)c21 | 3 µM | 3.2 | – | – | 0.4 µM | > 100 M⁻¹ s⁻¹ | 1.74 |
| COc1ccc(CCCc2ccc3c(c2O)C(=O)c2c(O)cccc2C3)cc1 | – | 6.46 | 30 µM | – | > 5 µM | 14 M⁻¹ s⁻¹ | < 0.15 |
| Cc1ccc(Cc2ccc3c(c2O)C(=O)c2c(O)cccc2C3)cc1 | – | 6.04 | > 30 µM | < 0.25 | – | 8.5 M⁻¹ s⁻¹ | – |
| COc1ccc(Cc2ccc3c(c2O)C(=O)c2c(O)cccc2C3)cc1OC | – | 5.79 | > 30 µM | – | – | > 100 M⁻¹ s⁻¹ | < 0.15 |
| COc1ccccc1Cc1ccc2c(c1O)C(=O)c1c(O)cccc1C2 | – | 5.62 | > 30 µM | – | – | 12 M⁻¹ s⁻¹ | < 0.25 |
| COc1ccc(OC)c(Cc2ccc3c(c2O)C(=O)c2c(O)cccc2C3)c1 | > 200 µM | 5.72 | > 30 µM | – | – | > 100 M⁻¹ s⁻¹ | < 0.15 |
| O=C1c2c(O)cccc2Cc2cc(Cc3ccc(O)cc3)cc(O)c21 | 14 µM | 4.52 | > 30 µM | 0.27 | 0.4 µM | 12.6 M⁻¹ s⁻¹ | – |
| O=C1c2c(O)cccc2Cc2ccc(CCc3ccccc3)c(O)c21 | 110 µM | 6.23 | > 30 µM | – | – | 16.1 M⁻¹ s⁻¹ | < 0.15 |
| O=C1c2c(O)cccc2Cc2ccc(Cc3cccc(Oc4ccccc4)c3)c(O)c21 | – | 6.35 | > 30 µM | – | – | 6.4 M⁻¹ s⁻¹ | < 0.15 |
| Cc1ccc(C(=O)c2cc(O)c3c(c2)Cc2cccc(O)c2C3=O)cc1 | 40 µM | 5.14 | > 30 µM | – | – | > 100 M⁻¹ s⁻¹ | 1.01 |
| O=C1c2c(O)cccc2Cc2ccc(Cc3ccc(C(F)(F)F)cc3)c(O)c21 | – | 5.92 | > 30 µM | – | > 5 µM | 3.7 M⁻¹ s⁻¹ | < 0.15 |
| CC(Cc1ccc(O)c(O)c1)C(C)Cc1ccc(O)c(O)c1 (stereo unspecified) [NORDIHYDROGUAIARETIC ACID] | 2 µM | – | – | – | – | – | – |

The next lines start with results.

| IC50 [3] | logP [4] | IC50 [5] | Structure (SMILES) | DD (uM of MDA mM-1) [1] | IC50 [2] | kDPPH [6] | DD (uM of MDA mM-1) [7] |
| --- | --- | --- | --- | --- | --- | --- | --- |
| – | 4.01 | 4 µM | O=C1c2c(O)cccc2Cc2ccc(Cc3ccc(O)c(O)c3)c(O)c21 | – | 0.4 µM | > 100 M⁻¹ s⁻¹ | 1.82 |
| – | 5.64 | 6 µM | COc1cc(CCCc2ccc3c(c2O)C(=O)c2c(O)cccc2C3)cc(OC)c1OC | – | 2 µM | > 100 M⁻¹ s⁻¹ | < 0.15 |
| 16 µM | 3.67 | 7 µM | O=C1c2c(O)cccc2Cc2cc(Cc3ccc(O)cc3O)cc(O)c21 | 3.26 | 0.5 µM | 39.3 M⁻¹ s⁻¹ | – |
| 67 µM | 6.44 | 11 µM | O=C1c2c(O)cccc2Cc2ccc(CCCc3ccccc3)c(O)c21 | – | > 5 µM | 11.1 M⁻¹ s⁻¹ | 0.56 |
| 4 µM | 3.88 | 2 µM | O=C1c2c(O)cccc2Cc2cc(Cc3ccc(O)c(O)c3)cc(O)c21 | – | 0.5 µM | > 100 M⁻¹ s⁻¹ | 0.41 |
| 50 µM | 5.27 | 2 µM | O=C1c2c(O)cccc2Cc2ccc(CCCc3ccc(O)cc3)c(O)c21 | – | 0.4 µM | > 100 M⁻¹ s⁻¹ | < 0.15 |
| 25 µM | 4.67 | 5 µM | O=C1c2c(O)cccc2Cc2ccc(Cc3ccccc3O)c(O)c21 | – | 0.7 µM | > 100 M⁻¹ s⁻¹ | 0.35 |
| 7 µM | 3.33 | 0.9 µM | O=C1c2c(O)cccc2Cc2ccc(Cc3cc(O)ccc3O)c(O)c21 | – | 0.7 µM | > 100 M⁻¹ s⁻¹ | 1.46 |
| 16 µM | 3.68 | 5 µM | O=C1c2c(O)cccc2Cc2ccc(Cc3ccc(O)cc3O)c(O)c21 | – | 1.5 µM | > 100 M⁻¹ s⁻¹ | 0.34 |
| 42 µM | 4.48 | 4 µM | O=C(O)c1ccccc1Cc1ccc2c(c1O)C(=O)c1c(O)cccc1C2 | – | > 5 µM | 16.9 M⁻¹ s⁻¹ | 1.2 |
| 43 µM | 4.66 | 7 µM | O=C1c2c(O)cccc2Cc2ccc(Cc3ccc(O)cc3)c(O)c21 | – | 0.8 µM | > 100 M⁻¹ s⁻¹ | 0.38 |
| 5 µM | 3.96 | 0.6 µM | O=C1c2c(O)cccc2Cc2ccc(CCCc3cc(O)c(O)c(O)c3)c(O)c21 | – | 0.5 µM | > 100 M⁻¹ s⁻¹ | 2.97 |
